Here are results for 2 molecules from ChEMBL document CHEMBL4152262, “Design, synthesis and evaluation of novel multi-target-directed ligands for treatment of Alzheimer's disease based on coumarin and lipoic acid scaffolds” (Eur J Med Chem, 2018).

Series [1] relates to SH-SY5Y. The experiment in a line: Neuroprotection against H2O2-induced cell death in human SH-SY5Y cells assessed as cell viability at 100 uM preincubated for 3 hrs followed by H2O2 addition measured after 24 hrs by MTT assay relative to control. To be noted: read-out: Activity. In general terms: Tetrazolium assays rely on reduction of a dye to a coloured formazan, in cell work by metabolically active cells.

For series [2], the system named is SH-SY5Y. The experiment in a line: Inhibition of amyloid beta (1 to 42) (unknown origin)-induced cell death in human SH-SY5Y cells assessed as cell viability at 100 uM preincubated for 3 hrs followed by amyloid beta (1 to 42) addition measured after 24 hrs by MTT assay relative to control. As to conditions: read-out: Activity.
Series [3] deals with PC-12. The experiment in a line: Neuroprotection against H2O2-induced cell death in rat PC12 cells assessed as cell viability at 0.1 uM preincubated for 3 hrs followed by H2O2 stimulation measured after 2 hrs by MTT assay (reference value: 25.2 to 41.8%). It is filed as functional. To be noted: read-out: Activity.
Series [4] has as its system PC-12. Briefly: Neuroprotection against H2O2-induced cell death in rat PC12 cells assessed as cell viability at 1 uM preincubated for 3 hrs followed by H2O2 stimulation measured after 2 hrs by MTT assay (reference value: 25.2 to 41.8%). Type of series: functional. As to conditions: read-out: Activity.
Series [5] concerns PC-12. Briefly: Neuroprotection against H2O2-induced cell death in rat PC12 cells assessed as cell viability at 5 uM preincubated for 3 hrs followed by H2O2 stimulation measured after 2 hrs by MTT assay (reference value: 25.2 to 41.8%). It is filed as functional. To be noted: read-out: Activity.
Series [6] relates to PC-12. Briefly: Neuroprotection against H2O2-induced cell death in rat PC12 cells assessed as cell viability at 10 uM preincubated for 3 hrs followed by H2O2 stimulation measured after 2 hrs by MTT assay (reference value: 25.2 to 41.8%). Type of series: functional. To be noted: read-out: Activity.
For series [7], the system named is PC-12. Briefly: Neuroprotection against H2O2-induced cell death in rat PC12 cells assessed as cell viability at 20 uM preincubated for 3 hrs followed by H2O2 stimulation measured after 2 hrs by MTT assay (reference value: 25.2 to 41.8%). Type of series: functional. As to conditions: read-out: Activity.
Series [8] concerns PC-12. Briefly: Neuroprotection against H2O2-induced cell death in rat PC12 cells assessed as cell viability at 50 uM preincubated for 3 hrs followed by H2O2 stimulation measured after 2 hrs by MTT assay (reference value: 25.2 to 41.8%). Type of series: functional. To be noted: read-out: Activity.
Series [9] deals with PC-12. Briefly: Neuroprotection against H2O2-induced cell death in rat PC12 cells assessed as increase in cell viability preincubated for 3 hrs followed by H2O2 stimulation measured after 2 hrs by MTT assay. Type of series: functional, cell-based.
The target of the next series is Acetylcholinesterase (Electrophorus electricus, UniProt O42275). The experiment in a line: Inhibition of electric eel AChE using acetylthiocholine iodide as substrate pretreated for 5 mins followed by substrate addition by Ellman's method. (In Ellman's method for cholinesterases, released thiocholine reacts with DTNB.)
Acetylcholinesterase, sequence (O42275 whole entry): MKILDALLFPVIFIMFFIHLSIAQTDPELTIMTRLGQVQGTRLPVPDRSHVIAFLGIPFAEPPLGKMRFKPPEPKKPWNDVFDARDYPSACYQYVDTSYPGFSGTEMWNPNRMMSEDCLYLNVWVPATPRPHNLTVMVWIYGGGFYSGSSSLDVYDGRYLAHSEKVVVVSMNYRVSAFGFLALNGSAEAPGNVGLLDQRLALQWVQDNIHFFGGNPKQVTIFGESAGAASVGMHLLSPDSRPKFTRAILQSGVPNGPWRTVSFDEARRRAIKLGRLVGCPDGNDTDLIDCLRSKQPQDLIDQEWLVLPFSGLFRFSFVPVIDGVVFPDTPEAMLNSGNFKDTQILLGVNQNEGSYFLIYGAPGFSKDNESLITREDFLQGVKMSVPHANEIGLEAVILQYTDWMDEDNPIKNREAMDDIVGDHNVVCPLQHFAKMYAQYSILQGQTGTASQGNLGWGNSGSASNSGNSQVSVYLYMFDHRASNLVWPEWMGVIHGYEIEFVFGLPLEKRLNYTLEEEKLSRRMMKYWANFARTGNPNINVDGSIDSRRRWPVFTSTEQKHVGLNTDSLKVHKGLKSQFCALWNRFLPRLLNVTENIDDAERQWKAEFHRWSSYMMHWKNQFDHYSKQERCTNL
In the next series the target is Cholinesterase (Equus caballus, UniProt P81908). The experiment in a line: Inhibition of equine serum BuChE using butyrylthiocholine iodide as substrate pretreated for 5 mins followed by substrate addition by Ellman's method. An outline of the steps: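 Ellman assay with horse serum BuChE (5 IU/mL) in 0.1 M phosphate buffer pH 8.0 with DTNB. Compound was preincubated with enzyme 5 min, then butyrylthiocholine iodide was added. Absorbance read at 412 nm. IC50 from a log concentration vs % inhibition curve; triplicate runs.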
Cholinesterase, sequence (P81908 whole entry): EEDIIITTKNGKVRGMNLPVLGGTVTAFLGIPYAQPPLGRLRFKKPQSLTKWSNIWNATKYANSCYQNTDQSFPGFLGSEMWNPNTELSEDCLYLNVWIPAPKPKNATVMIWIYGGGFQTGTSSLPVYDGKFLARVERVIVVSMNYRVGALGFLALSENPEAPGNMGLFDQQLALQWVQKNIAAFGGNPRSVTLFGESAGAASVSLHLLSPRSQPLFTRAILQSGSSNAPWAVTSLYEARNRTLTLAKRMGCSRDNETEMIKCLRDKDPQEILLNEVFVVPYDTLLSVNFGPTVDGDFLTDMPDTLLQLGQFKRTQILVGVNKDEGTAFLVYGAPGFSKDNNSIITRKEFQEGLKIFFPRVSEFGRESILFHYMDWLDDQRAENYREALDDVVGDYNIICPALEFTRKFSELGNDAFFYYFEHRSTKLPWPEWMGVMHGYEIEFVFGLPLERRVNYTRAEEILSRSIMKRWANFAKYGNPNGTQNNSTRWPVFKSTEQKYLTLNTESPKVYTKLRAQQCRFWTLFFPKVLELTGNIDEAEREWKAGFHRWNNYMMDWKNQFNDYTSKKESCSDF

The nature of series [10]: Inhibition of soybean 15-LOX assessed as reduction in conversion of linoleic acid to 13-hydroperoxylinoleic acid by spectrophotometric method. The arrangement: species or system Glycine max. An outline of the steps:
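Soybean lipoxygenase type 1-B (final 167 U/mL) with compound (DMSO stock diluted in 0.1 M phosphate buffer pH 8) and linoleic acid (134 mM in ethanol) at room temperature. Formation of 13-hydroperoxylinoleic acid followed spectrophotometrically at 234 nm.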

The target of series [11] is Amyloid-beta precursor protein (Homo sapiens) (UniProt P05067). Briefly: Inhibition of amyloid beta (1 to 42) (unknown origin) self-induced aggregation at 100 uM incubated for 48 hrs by thioflavin-T fluorescence assay relative to control.
Amyloid-beta precursor protein (Homo sapiens), sequence (P05067 whole entry): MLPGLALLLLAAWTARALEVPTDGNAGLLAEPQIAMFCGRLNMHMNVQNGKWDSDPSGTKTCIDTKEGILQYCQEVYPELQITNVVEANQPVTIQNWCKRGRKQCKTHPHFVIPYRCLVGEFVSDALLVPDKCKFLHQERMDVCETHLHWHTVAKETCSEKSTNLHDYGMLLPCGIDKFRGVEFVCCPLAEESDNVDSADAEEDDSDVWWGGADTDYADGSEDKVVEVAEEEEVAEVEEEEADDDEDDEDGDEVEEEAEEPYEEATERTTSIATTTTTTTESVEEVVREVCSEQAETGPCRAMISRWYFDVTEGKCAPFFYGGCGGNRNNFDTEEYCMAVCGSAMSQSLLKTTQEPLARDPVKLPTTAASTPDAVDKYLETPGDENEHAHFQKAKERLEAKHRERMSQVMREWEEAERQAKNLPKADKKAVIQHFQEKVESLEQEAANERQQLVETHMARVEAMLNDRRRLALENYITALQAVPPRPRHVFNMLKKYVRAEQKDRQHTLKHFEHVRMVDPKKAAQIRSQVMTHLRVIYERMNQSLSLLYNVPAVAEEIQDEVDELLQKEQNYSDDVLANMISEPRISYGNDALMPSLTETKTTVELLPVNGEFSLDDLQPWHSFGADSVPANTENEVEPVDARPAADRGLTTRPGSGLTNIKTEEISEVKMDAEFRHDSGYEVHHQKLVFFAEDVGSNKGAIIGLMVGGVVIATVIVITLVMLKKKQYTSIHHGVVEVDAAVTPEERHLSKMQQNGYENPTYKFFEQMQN
Series [12] relates to SH-SY5Y. Briefly: Neuroprotection against H2O2-induced cell death in human SH-SY5Y cells assessed as cell viability at 50 uM preincubated for 3 hrs followed by H2O2 addition measured after 24 hrs by MTT assay relative to control. Type of series: functional. To be noted: read-out: Activity. The procedure, abridged: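 SH-SY5Y cells grown in DMEM with 10% FBS, 1% L-glutamine and antibiotics, 5×10^3/well. Compound (10 or 50 µM) for 3 h before 250 µM H2O2, then 24 h incubation. MTT read at 570 nm after DMSO solubilization. Viability as blank-corrected % of untreated control; three independent experiments, mean ± SEM.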

Series [13] deals with SH-SY5Y. The experiment in a line: Inhibition of amyloid beta (1 to 42) (unknown origin)-induced cell death in human SH-SY5Y cells assessed as cell viability at 50 uM preincubated for 3 hrs followed by amyloid beta (1 to 42) addition measured after 24 hrs by MTT assay relative to control. To be noted: read-out: Activity. Type of series: functional. The procedure, abridged:
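SH-SY5Y cells grown in DMEM with 10% FBS, 1% L-glutamine and antibiotics, seeded at 5×10^3/well. Pretreated 3 h with compound (10 or 50 µM), then Aβ1-42 10 µM added for 24 h. MTT, formazan dissolved in DMSO, A570. Viability as blank-corrected % of untreated control; three independent experiments, mean ± SEM.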

Series [14] deals with PC-12. The experiment in a line: Cytotoxicity against rat PC12 cells assessed as effect on cell viability at 1 to 50 uM by MTT assay. It is filed as cell-based. To be noted: pc-12, 50 µM.
Series [15] relates to PC-12. The experiment in a line: Inhibition of H2O2-induced ROS generation in rat PC12 cells assessed as intracellular ROS level at 50 uM preincubated for 6 hrs followed by H2O2 addition measured after 18 hrs by DCFH-DA staining based fluorimetric method relative to control. It is filed as functional. Set-up: scale not given: the % may be the effect or the level left. The procedure, abridged: (§1)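 PC12 cells at 1×10^4/well in RPMI with 10% FBS and penicillin/streptomycin, 24 h at 37 °C, 5% CO2. Test samples (1, 5, 10, 50 µM; ≤0.5% DMSO) for 6 h, PBS wash, then H2O2 150 µM for 18 h. Loaded with 10 µM DCFH-DA for 30 min at 37 °C in the dark, washed twice. DCF fluorescence read at ex 485/em 528 nm as % of untreated control. Three independent experiments, mean ± SEM.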

Series [16] deals with PC-12. The experiment in a line: Inhibition of H2O2-induced ROS generation in rat PC12 cells assessed as intracellular ROS level at 10 uM preincubated for 6 hrs followed by H2O2 addition measured after 18 hrs by DCFH-DA staining based fluorimetric method relative to control. It is filed as functional. The arrangement: scale not given: the % may be the effect or the level left. The procedure, abridged:
as §1

The subject of series [17] is PC-12. The experiment in a line: Inhibition of H2O2-induced ROS generation in rat PC12 cells assessed as intracellular ROS level at 5 uM preincubated for 6 hrs followed by H2O2 addition measured after 18 hrs by DCFH-DA staining based fluorimetric method relative to control. Type of series: functional. The arrangement: scale not given: the % may be the effect or the level left. The procedure, abridged:
as §1

Series [18] concerns PC-12. Briefly: Inhibition of H2O2-induced ROS generation in rat PC12 cells assessed as intracellular ROS level at 1 uM preincubated for 6 hrs followed by H2O2 addition measured after 18 hrs by DCFH-DA staining based fluorimetric method relative to control. It is filed as functional. Set-up: scale not given: the % may be the effect or the level left. The procedure, abridged: as §1

In series [19] the test system is PC-12. The experiment in a line: Inhibition of H2O2-induced ROS generation in rat PC12 cells preincubated for 6 hrs followed by H2O2 addition measured after 18 hrs by DCFH-DA staining based fluorimetric method. Type of series: functional, cell-based. An outline of the steps: as §1

Turning to `COc1cc2c(cc1OC)C(=O)C(CC1CCN(Cc3ccccc3)CC1)C2` (stereo unspecified) [DONEPEZIL], the viability at 100 µM turned out to be 33% with SH-SY5Y [1] and 39.9% in the series on SH-SY5Y [2].

Turning to `Cc1cc(=O)oc2cc(OCCCn3cc(CNC(=O)CCCCC4CCSS4)nn3)ccc12` (stereo unspecified), the viability at 0.1 µM in the series on PC-12 [3] was 44.8%. The viability at 1 µM in the series on PC-12 [4] turned out to be 54.5%. Moreover, the viability at 5 µM with PC-12 [5] was determined as 64.6%. In addition, the viability at 10 µM in the series on PC-12 [6] stood at 69.4%. Further, the viability at 20 µM in the series with PC-12 [7] worked out at 74.3%. Moreover, the results for the viability at 50 µM in the series on PC-12 [8], in the series on SH-SY5Y [12] and with SH-SY5Y [13] were 75.4%, 55.6% and 72.9%, respectively. For the same molecule, the Activity entry was “Dose-dependent effect” in the series with PC-12 [9]; “Non-Toxic” in the series with PC-12 [14]; 49.24% in the series on PC-12 [15]; 122.93% in the series with PC-12 [16]; 131.54% in the series with PC-12 [17]; 118.8% in the series with PC-12 [18]. Moreover, the figures for the half-maximal inhibitory concentration (IC50) (at Acetylcholinesterase; at Cholinesterase; in [10]) were 55 µM, more than 100 µM and more than 100 µM, respectively. Besides, the inhibition in series [11] was 26.6%; with PC-12 [19] it was “Dose-dependent effect”.

The term IC50 denotes the concentration needed to halve the response being measured. A word on the inhibition: it is the percentage by which the read-out fell short of the control.
